Measured values as given in ChEMBL document CHEMBL4396921, “Synthesis and Biological Activity of Peptide α-Ketoamide Derivatives as Proteasome Inhibitors” (ACS Med Chem Lett, 2019).
Blank lines part the entries; values can stand above or below the compound they belong to. Residues, ends and D or L forms follow the SMILES beside them. *: point of attachment. Cbz = O=C(OCc1ccccc1)*

How the values were obtained:
[1] = molecular target: T1, Proteasome Macropain subunit MB1 (Homo sapiens, UniProt P28074); assay: Inhibition of 20S proteosome beta 5 purified from human HCT116 cells using Suc-LLVY-AMC as substrate incubated for 30 to 120 mins by fluorimetry
T1 sequence (P28074 whole entry): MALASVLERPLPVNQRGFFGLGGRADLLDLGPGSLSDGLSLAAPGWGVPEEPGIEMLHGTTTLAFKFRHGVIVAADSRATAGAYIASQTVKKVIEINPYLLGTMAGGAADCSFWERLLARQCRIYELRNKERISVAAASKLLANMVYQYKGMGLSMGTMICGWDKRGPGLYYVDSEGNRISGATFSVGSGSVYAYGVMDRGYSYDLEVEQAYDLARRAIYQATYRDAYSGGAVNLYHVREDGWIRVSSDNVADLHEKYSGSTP
Summary of the method: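 Semipurified proteasomes were pretreated with compound at 0.01–100 μM in activity buffer. Fluorogenic AMC substrates were used: Z-LLE-AMC for PGPH (β1), Boc-LRR-AMC for T-L (β2) and Suc-LLVY-AMC for ChT-L (β5). IC50 reported as mean ± SEM of three independent experiments.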

HCT-116 [2] = assay: Antiproliferative activity against human HCT116 cells assessed as reduction in cell viability incubated for 72 hrs by MTT assay; type: functional, cell-based; conditions: HCT-116, 72 h
Summary of the method: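 HCT116 human colorectal carcinoma cells exposed to compounds at 0.1–100 μM. IC50 for proliferation reported as mean ± SEM of three independent experiments.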

HCT-116 [3] = assay: Induction of apoptosis in human HCT116 cells assessed as early apoptotic cells at 1 uM incubated for 48 hrs by annexin-V FITC and propidium iodide staining based flow cytometry relative to control; type: functional
Summary of the method: (§1)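 HCT116 tumour cells cultured 48 or 72 h with or without compound at 1 μM. Cells were stained with Annexin V and propidium iodide. Annexin V+/PI− was scored as early apoptotic and Annexin V+/PI+ as late apoptotic. Percentages of cells were read from dot plots, with three experiments run.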

HCT-116 [4] = assay: Induction of apoptosis in human HCT116 cells assessed as necrotic cells at 1 uM incubated for 72 hrs by annexin-V FITC and propidium iodide staining based flow cytometry relative to control; type: functional; summary of the method: as §1
HCT-116 [5] = assay: Induction of apoptosis in human HCT116 cells assessed as early apoptotic cells at 1 uM incubated for 72 hrs by annexin-V FITC and propidium iodide staining based flow cytometry relative to control; type: functional; summary of the method: as §1
HCT-116 [6] = assay: Induction of apoptosis in human HCT116 cells assessed as viable cells at 1 uM incubated for 48 hrs by annexin-V FITC and propidium iodide staining based flow cytometry relative to control; type: functional; conditions: HCT-116, 48 h, read-out: Activity; summary of the method: as §1
HCT-116 [7] = assay: Induction of apoptosis in human HCT116 cells assessed as late apoptotic cells at 1 uM incubated for 72 hrs by annexin-V FITC and propidium iodide staining based flow cytometry relative to control; type: functional; summary of the method: as §1
HCT-116 [8] = assay: Induction of apoptosis in human HCT116 cells assessed as late apoptotic cells at 1 uM incubated for 48 hrs by annexin-V FITC and propidium iodide staining based flow cytometry relative to control; type: functional; summary of the method: as §1
HCT-116 [9] = assay: Induction of apoptosis in human HCT116 cells assessed as viable cells at 1 uM incubated for 72 hrs by annexin-V FITC and propidium iodide staining based flow cytometry relative to control; type: functional; conditions: HCT-116, 72 h, read-out: Activity; summary of the method: as §1
HCT-116 [10] = assay: Induction of apoptosis in human HCT116 cells assessed as necrotic cells at 1 uM incubated for 48 hrs by annexin-V FITC and propidium iodide staining based flow cytometry relative to control; type: functional; summary of the method: as §1
Homo sapiens [11] = species on record: Homo sapiens; assay: Selectivity index, ratio of IC50 of 20S proteosome beta 1 purified from human HCT116 cells to IC50 of 20S proteosome beta 2 purified from human HCT116 cells
Homo sapiens [12] = species on record: Homo sapiens; assay: Selectivity index, ratio of IC50 of 20S proteosome beta 5 purified from human HCT116 cells to IC50 of 20S proteosome beta 2 purified from human HCT116 cells
Homo sapiens [13] = species on record: Homo sapiens; assay: Selectivity ratio of IC50 of 20S proteosome beta 1 purified from human HCT116 cells to IC50 of 20S proteosome beta 5 purified from human HCT116 cells
Homo sapiens [14] = species on record: Homo sapiens; assay: Selectivity ratio of IC50 of 20S proteosome beta 2 purified from human HCT116 cells to IC50 of 20S proteosome beta 5 purified from human HCT116 cells

IC50 [1]: > 100 µM
SMILES: CC(C)C[C@H](NC(=O)OCc1ccccc1)C(=O)N[C@@H](CC(N)=O)C(O)C(=O)NCc1ccccc1 (stereo not given in full)

IC50 [1]: 50.2 µM
SMILES: CC(C)C[C@H](NC(=O)OCc1ccccc1)C(=O)N[C@@H](CC(C)C)C(O)C(=O)NCc1ccccc1 (stereo not given in full)

IC50 [1]: 0.48 µM
SMILES: CC(C)C[C@H](NC(=O)OCc1ccccc1)C(=O)N[C@@H](CC(C)C)C(=O)N[C@@H](CC(C)C)C(=O)C(=O)N1CCOCC1

IC50 [1]: 0.056 µM
IC50 (HCT-116 [2]): 930 nM
SMILES: CC(C)C[C@H](NC(=O)OCc1ccccc1)C(=O)N[C@@H](CC(C)C)C(=O)N[C@@H](CC(C)C)C(=O)C(=O)NCc1ccc(F)cc1

IC50 [1]: 0.012 µM
IC50 (HCT-116 [2]): 810 nM
SMILES: CC(C)CNC(=O)C(=O)[C@H](CC(C)C)NC(=O)[C@H](CC(C)C)NC(=O)[C@H](CC(C)C)NC(=O)OCc1ccccc1
Activity (HCT-116 [3]): 20.7%
Activity (HCT-116 [4]): 1.91%
Activity (HCT-116 [5]): 10.5%
viability at 1 µM (HCT-116 [6]): 55.4%
Activity (HCT-116 [7]): 38.8%
Activity (HCT-116 [8]): 22.3%
viability at 1 µM (HCT-116 [9]): 48.8%
Activity (HCT-116 [10]): 1.53%

IC50 [1]: 70.4 µM
SMILES: CC(C)C[C@H](NC(=O)OCc1ccccc1)C(=O)N[C@@H](Cc1ccc(O)cc1)C(O)C(=O)NCc1ccccc1 (stereo not given in full)

IC50 (HCT-116 [2]): 820 nM
SMILES: CC(C)C[C@@H](C=O)NC(=O)[C@H](CC(C)C)NC(=O)[C@H](CC(C)C)NC(=O)OCc1ccccc1 [MG-132] (Cbz-Leu-Leu-Leu-aldehyde)

IC50 [1]: 82.1 µM
SMILES: CC(C)C[C@H](NC(=O)OCc1ccccc1)C(=O)N[C@@H](C(C)C)C(O)C(=O)NCc1ccccc1 (stereo not given in full)

IC50 [1]: 0.53 µM
SMILES: CC(C)C[C@H](NC(=O)OCc1ccccc1)C(=O)N[C@@H](CC(C)C)C(=O)N[C@@H](CC(C)C)C(O)C(=O)NCc1ccccc1 (stereo not given in full)

IC50 [1]: 0.92 µM
IC50 (HCT-116 [2]): 8600 nM
SMILES: CC(C)C[C@H](NC(=O)OCc1ccccc1)C(=O)N[C@@H](CC(C)C)C(=O)C(=O)NCc1ccccc1

IC50 [1]: 51.1 µM
SMILES: CC(C)C[C@H](NC(=O)OCc1ccccc1)C(=O)N[C@@H](Cc1ccccc1)C(=O)C(=O)NCc1ccccc1

IC50 [1]: > 100 µM
SMILES: CC(C)C[C@H](NC(=O)OCc1ccccc1)C(=O)N[C@@H](CC(C)C)C(=O)N[C@@H](CC(C)C)C(O)C(=O)N1CCOCC1 (stereo not given in full)

IC50 [1]: 0.014 µM
IC50 (HCT-116 [2]): 780 nM
SMILES: CC(C)C[C@H](NC(=O)OCc1ccccc1)C(=O)N[C@@H](CC(C)C)C(=O)N[C@@H](CC(C)C)C(=O)C(=O)NCc1ccccc1

IC50 [1]: > 100 µM
SMILES: CC(C)CNC(=O)C(O)[C@H](CC(C)C)NC(=O)[C@H](CC(C)C)NC(=O)[C@H](CC(C)C)NC(=O)OCc1ccccc1 (stereo not given in full)

IC50 [1]: > 100 µM
SMILES: CC(C)C[C@H](NC(=O)OCc1ccccc1)C(=O)N[C@@H](Cc1ccccc1)C(O)C(=O)NCc1ccccc1 (stereo not given in full)

IC50 [1]: > 100 µM
SMILES: CC(C)C[C@H](NC(=O)OCc1ccccc1)C(=O)N[C@@H](CC(N)=O)C(=O)C(=O)NCc1ccccc1

IC50 [1]: 0.77 µM
SMILES: CC(C)C[C@H](NC(=O)OCc1ccccc1)C(=O)N[C@@H](CC(C)C)C(=O)N[C@@H](CC(C)C)C(=O)C(=O)N1CCc2ccccc2C1

IC50 [1]: > 100 µM
SMILES: CC(C)C[C@H](NC(=O)OCc1ccccc1)C(=O)N[C@@H](Cc1cccc2ccccc12)C(O)C(=O)NCc1ccccc1 (stereo not given in full)

IC50 [1]: 8.1 µM
SMILES: CC(C)C[C@H](NC(=O)OCc1ccccc1)C(=O)N[C@@H](CC(C)C)C(=O)N[C@@H](CC(C)C)C(O)C(=O)Nc1cccc2ccccc12 (stereo not given in full)

IC50 [1]: 63.3 µM
Ratio IC50 (Homo sapiens [11]): 7
Ratio IC50 (Homo sapiens [12]): 30
SMILES: CC(C)C[C@H](NC(=O)OCc1ccccc1)C(=O)N[C@H](C(=O)C(=O)NCc1ccccc1)C(C)C

IC50 [1]: 12.4 µM
IC50 (HCT-116 [2]): > 100000 nM
SMILES: CC(C)C[C@H](NC(=O)OCc1ccccc1)C(=O)N[C@@H](Cc1ccc(O)cc1)C(=O)C(=O)NCc1ccccc1

IC50 [1]: > 100 µM
SMILES: CC(C)C[C@H](NC(=O)OCc1ccccc1)C(=O)N[C@@H](CC(C)C)C(=O)N[C@@H](CC(C)C)C(O)C(=O)N1CCc2ccccc2C1 (stereo not given in full)

IC50 [1]: > 100 µM
SMILES: CC(C)C[C@H](NC(=O)OCc1ccccc1)C(=O)N[C@@H](CC(C)C)C(=O)N[C@@H](CC(C)C)C(O)C(=O)NCc1ccc(F)cc1 (stereo not given in full)

Ratio IC50 (Homo sapiens [13]): 8200
IC50 [1]: 0.007 µM
IC50 (HCT-116 [2]): < 100 nM
Ratio IC50 (Homo sapiens [14]): > 14200
SMILES: CC(C)C[C@H](NC(=O)OCc1ccccc1)C(=O)N[C@@H](CC(C)C)C(=O)N[C@@H](CC(C)C)C(=O)C(=O)Nc1cccc2ccccc12
Activity (HCT-116 [3]): 22.6%
Activity (HCT-116 [4]): 2.29%
Activity (HCT-116 [5]): 11.3%
viability at 1 µM (HCT-116 [6]): 45.1%
Activity (HCT-116 [7]): 59.4%
Activity (HCT-116 [8]): 29.5%
viability at 1 µM (HCT-116 [9]): 27.1%
Activity (HCT-116 [10]): 2.77%
